# According to ChEMBL document CHEMBL4049407, “Positional Scanning Identifies the Molecular Determinants of a High Affinity Multi-Leucine Inhibitor for Furin and PACE4” (J Med Chem, 2017):
# Square brackets hold non-standard residues; d marks the D form. Peptide text beside a SMILES is read from it. * marks the point of attachment. NH(4-amidinobenzyl) = N=C(N)c1ccc(CN*)cc1
# Key:
# DU-145 = assay: Antiproliferative activity against human DU145 cells assessed as reduction in metabolic activity after 72 hrs by MTT assay; format: functional, cell-based; settings: DU-145, 72 h
# Method in brief: (§1)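 Cells kept at 37°C, 5% CO2 in RPMI 1640 (DU145 with 5% FBS, 1500 cells/well; LNCaP with 10% FBS, 2500 cells/well) on poly-L-lysine coated plates. Peptides added 24 h after plating in fresh serum medium at 0, 1, 10, 25, 50, 75, 100, 250 µM for 72 h. MTT 1 mg/mL final for 4 h; formazan dissolved in 2-propanol HCl. Signal normalised to water vehicle; IC50 from dose-response curves.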
# Homo sapiens = organism: Homo sapiens; assay: Selectivity index, ratio of Ki for recombinant human furin expressed in drosophila S2 cells to Ki for recombinant human PACE4 expressed in drosophila S2 cells; format: cell-based
# Method in brief: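 Ratio Ki(furin)/Ki(PACE4). […] PACE4 buffer was BisTris pH 6.5; furin buffer was HEPES pH 7.5, or BisTris pH 6.5 for His peptides. Ki fitted by Morrison equation from three independent experiments.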
# LNCaP = assay: Antiproliferative activity against human LNCAP cells assessed as reduction in metabolic activity after 72 hrs by MTT assay; format: functional, cell-based; method in brief: as §1
# Furin = Furin (Homo sapiens, UniProt P09958); assay: Inhibition of recombinant human furin expressed in drosophila S2 cells using pyrGlu-Arg-Thr-Lys-Arg-7-amido-4-methylcoumarin as substrate after 60 mins by spectrofluorometry method; format: cell-based
# Chain of Furin (P09958 whole entry): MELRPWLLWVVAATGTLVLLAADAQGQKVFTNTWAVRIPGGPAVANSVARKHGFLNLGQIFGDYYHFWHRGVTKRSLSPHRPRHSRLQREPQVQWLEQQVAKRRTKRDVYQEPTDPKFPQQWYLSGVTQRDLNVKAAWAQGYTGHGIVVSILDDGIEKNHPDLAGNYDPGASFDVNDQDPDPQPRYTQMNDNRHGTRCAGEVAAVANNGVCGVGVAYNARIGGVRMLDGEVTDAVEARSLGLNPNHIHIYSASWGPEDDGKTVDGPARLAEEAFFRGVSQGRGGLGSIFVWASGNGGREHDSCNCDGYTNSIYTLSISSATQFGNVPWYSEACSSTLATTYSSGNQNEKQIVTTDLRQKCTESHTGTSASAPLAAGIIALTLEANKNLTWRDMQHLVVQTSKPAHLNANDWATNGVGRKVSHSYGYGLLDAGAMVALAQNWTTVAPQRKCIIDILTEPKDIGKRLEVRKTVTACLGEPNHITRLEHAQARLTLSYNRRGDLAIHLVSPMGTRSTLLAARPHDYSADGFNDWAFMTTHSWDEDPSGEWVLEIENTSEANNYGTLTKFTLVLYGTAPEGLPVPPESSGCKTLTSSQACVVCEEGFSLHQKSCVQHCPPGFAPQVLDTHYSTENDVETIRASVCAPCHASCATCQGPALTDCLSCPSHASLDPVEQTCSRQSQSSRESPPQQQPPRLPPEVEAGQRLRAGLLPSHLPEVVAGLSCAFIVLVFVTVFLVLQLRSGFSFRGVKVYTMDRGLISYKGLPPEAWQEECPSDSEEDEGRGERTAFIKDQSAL
# Method in brief: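 Human recombinant purified furin at 2 units/100 µL (0.54 nM), in 100 mM HEPES pH 7.5, 1 mM CaCl2, 1 mM β-mercaptoethanol, 1.8 mg/mL BSA. His-containing peptides run instead in 20 mM BisTris pH 6.5 with the same additives. Substrate 100 µM, KM 5.04 µM. Inhibitor 1 nM to 10 µM; 60 min at 37°C. Fluorescence ex 370 / em 460 nm. Ki by Morrison equation; triplicate experiments, mean ± SD.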
# [1] = target: T1, Proprotein convertase subtilisin/kexin type 6 (Homo sapiens, UniProt P29122); assay: Inhibition of recombinant human PACE4 expressed in drosophila S2 cells using pyrGlu-Arg-Thr-Lys-Arg-7-amido-4-methylcoumarin as substrate after 60 mins by spectrofluorometry method; format: cell-based
# T1 sequence (P29122 whole entry): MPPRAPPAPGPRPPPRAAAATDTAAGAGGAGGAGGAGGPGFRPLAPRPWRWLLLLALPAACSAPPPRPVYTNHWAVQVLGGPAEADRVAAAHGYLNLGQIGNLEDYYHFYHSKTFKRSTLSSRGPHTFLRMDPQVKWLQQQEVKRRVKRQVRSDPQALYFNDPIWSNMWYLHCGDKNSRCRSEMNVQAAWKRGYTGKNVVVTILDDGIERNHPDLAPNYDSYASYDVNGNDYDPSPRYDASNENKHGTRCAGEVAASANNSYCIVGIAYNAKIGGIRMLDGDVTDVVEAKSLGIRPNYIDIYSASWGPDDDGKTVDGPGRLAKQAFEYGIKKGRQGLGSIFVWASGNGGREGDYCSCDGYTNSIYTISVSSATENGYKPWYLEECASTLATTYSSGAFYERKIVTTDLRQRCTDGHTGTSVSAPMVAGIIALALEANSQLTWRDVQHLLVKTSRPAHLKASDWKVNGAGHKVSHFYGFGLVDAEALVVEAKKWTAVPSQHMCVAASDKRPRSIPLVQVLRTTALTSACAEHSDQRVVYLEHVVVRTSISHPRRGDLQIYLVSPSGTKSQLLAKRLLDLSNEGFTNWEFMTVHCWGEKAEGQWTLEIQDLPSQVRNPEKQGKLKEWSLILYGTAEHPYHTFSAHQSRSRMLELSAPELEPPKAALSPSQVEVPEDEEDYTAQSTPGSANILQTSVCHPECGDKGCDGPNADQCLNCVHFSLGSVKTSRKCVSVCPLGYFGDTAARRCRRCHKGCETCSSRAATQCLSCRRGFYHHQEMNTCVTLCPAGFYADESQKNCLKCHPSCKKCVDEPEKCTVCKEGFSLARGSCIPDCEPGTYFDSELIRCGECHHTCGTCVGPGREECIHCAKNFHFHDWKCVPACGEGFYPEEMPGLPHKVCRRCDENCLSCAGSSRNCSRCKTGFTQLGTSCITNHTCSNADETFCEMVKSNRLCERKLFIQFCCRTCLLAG
# Method in brief: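 Human recombinant purified PACE4 at 2 units/100 µL (20.18 nM), in 20 mM BisTris pH 6.5, 1 mM CaCl2, 1.8 mg/mL BSA. Substrate 100 µM, KM 4.035 µM. Inhibitor 1 nM to 10 µM; 60 min at 37°C. Fluorescence ex 370 / em 460 nm. Ki by Morrison tight-binding equation; three independent experiments, mean ± SD.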
IC50 (DU-145) [nM],IC50 (LNCaP) [nM],Ki (Furin) [nM],Ki [1] [nM],SMILES,Ratio Ki (Homo sapiens)
23000,160000,4,6.2,CC(=O)N[C@@H](Cc1ccc(O)cc1)C(=O)N[C@@H](CC(C)C)C(=O)N[C@@H](CC(C)C)C(=O)N[C@@H](CC(C)C)C(=O)N[C@@H](CCCNC(=N)N)C(=O)N[C@H](C(=O)N[C@@H](CCCCN)C(=O)NCc1ccc(C(=N)N)cc1)C(C)C (Ac-YLLLRVK-{NH(4-amidinobenzyl)}),0.6
35000,50000,13,8,CC(=O)N[C@@H](CC(C)C)C(=O)N[C@@H](Cc1c[nH]c2ccccc12)C(=O)N[C@@H](CC(C)C)C(=O)N[C@@H](CC(C)C)C(=O)N[C@@H](CCCNC(=N)N)C(=O)N[C@H](C(=O)N[C@@H](CCCCN)C(=O)NCc1ccc(C(=N)N)cc1)C(C)C (Ac-LWLLRVK-{NH(4-amidinobenzyl)}),1.6
30000,41000,9,9,CC(=O)N[C@@H](Cc1ccccc1)C(=O)N[C@@H](CC(C)C)C(=O)N[C@@H](CC(C)C)C(=O)N[C@@H](CC(C)C)C(=O)N[C@@H](CCCNC(=N)N)C(=O)N[C@H](C(=O)N[C@@H](CCCCN)C(=O)NCc1ccc(C(=N)N)cc1)C(C)C (Ac-FLLLRVK-{NH(4-amidinobenzyl)}),1
75000,70000,4,5,CC(=O)N[C@H](C(=O)N[C@@H](CC(C)C)C(=O)N[C@@H](CC(C)C)C(=O)N[C@@H](CC(C)C)C(=O)N[C@@H](CCCNC(=N)N)C(=O)N[C@H](C(=O)N[C@@H](CCCCN)C(=O)NCc1ccc(C(=N)N)cc1)C(C)C)C(C)C (Ac-VLLLRVK-{NH(4-amidinobenzyl)}),0.8
27000,40000,5,5,CC[C@H](C)[C@H](NC(C)=O)C(=O)N[C@@H](CC(C)C)C(=O)N[C@@H](CC(C)C)C(=O)N[C@@H](CC(C)C)C(=O)N[C@@H](CCCNC(=N)N)C(=O)N[C@H](C(=O)N[C@@H](CCCCN)C(=O)NCc1ccc(C(=N)N)cc1)C(C)C (Ac-ILLLRVK-{NH(4-amidinobenzyl)}),1
150000,120000,7,8,CC(=O)N[C@@H](CCC(=O)O)C(=O)N[C@@H](CC(C)C)C(=O)N[C@@H](CC(C)C)C(=O)N[C@@H](CC(C)C)C(=O)N[C@@H](CCCNC(=N)N)C(=O)N[C@H](C(=O)N[C@@H](CCCCN)C(=O)NCc1ccc(C(=N)N)cc1)C(C)C (Ac-ELLLRVK-{NH(4-amidinobenzyl)}),0.9
40000,50000,6,4,CC(=O)N[C@@H](CC(C)C)C(=O)N[C@@H](CC(C)C)C(=O)N[C@@H](CC(C)C)C(=O)N[C@@H](Cc1ccccc1)C(=O)N[C@@H](CCCNC(=N)N)C(=O)N[C@H](C(=O)N[C@@H](CCCCN)C(=O)NCc1ccc(C(=N)N)cc1)C(C)C (Ac-LLLFRVK-{NH(4-amidinobenzyl)}),1.5
23000,39000,6,9,CC(=O)N[C@@H](Cc1c[nH]c2ccccc12)C(=O)N[C@@H](CC(C)C)C(=O)N[C@@H](CC(C)C)C(=O)N[C@@H](CC(C)C)C(=O)N[C@@H](CCCNC(=N)N)C(=O)N[C@H](C(=O)N[C@@H](CCCCN)C(=O)NCc1ccc(C(=N)N)cc1)C(C)C (Ac-WLLLRVK-{NH(4-amidinobenzyl)}),0.7
150000,> 250000,3,3,CC(=O)N[C@@H](CCC(N)=O)C(=O)N[C@@H](CC(C)C)C(=O)N[C@@H](CC(C)C)C(=O)N[C@@H](CC(C)C)C(=O)N[C@@H](CCCNC(=N)N)C(=O)N[C@H](C(=O)N[C@@H](CCCCN)C(=O)NCc1ccc(C(=N)N)cc1)C(C)C (Ac-QLLLRVK-{NH(4-amidinobenzyl)}),1
20000,30000,8.1,9.8,CC[C@H](C)[C@H](NC(=O)[C@H](CC(C)C)NC(=O)[C@H](CC(C)C)NC(C)=O)C(=O)N[C@H](C(=O)N[C@@H](CCCNC(=N)N)C(=O)N[C@H](C(=O)N[C@@H](CCCCN)C(=O)NCc1ccc(C(=N)N)cc1)C(C)C)[C@@H](C)CC,0.8
140000,110000,2.4,4,CC(=O)N[C@H](C(=O)N[C@@H](CC(C)C)C(=O)N[C@@H](CC(C)C)C(=O)N[C@@H](CC(C)C)C(=O)N[C@@H](CCCNC(=N)N)C(=O)N[C@H](C(=O)N[C@@H](CCCCN)C(=O)NCc1ccc(C(=N)N)cc1)C(C)C)[C@@H](C)O (Ac-TLLLRVK-{NH(4-amidinobenzyl)}),0.6
50000,28000,27,8,CC[C@H](C)[C@H](NC(=O)[C@H](CC(C)C)NC(=O)[C@H](CC(C)C)NC(=O)[C@H](CC(C)C)NC(C)=O)C(=O)N[C@@H](CCCNC(=N)N)C(=O)N[C@H](C(=O)N[C@@H](CCCCN)C(=O)NCc1ccc(C(=N)N)cc1)C(C)C (Ac-LLLIRVK-{NH(4-amidinobenzyl)}),3.4
25000,40000,9.8,4.9,CC(=O)N[C@H](CC(C)C)C(=O)N[C@@H](CC(C)C)C(=O)N[C@@H](CC(C)C)C(=O)N[C@@H](CC(C)C)C(=O)N[C@@H](CCCNC(=N)N)C(=O)N[C@H](C(=O)N[C@@H](CCCCN)C(=O)NCc1ccc(C(=N)N)cc1)C(C)C (Ac-[dL]LLLRVK-{NH(4-amidinobenzyl)}),2
12000,26000,4,5,CC(=O)N[C@@H](CC(C)C)C(=O)N[C@@H](CC(C)C)C(=O)N[C@@H](CC(C)C)C(=O)N[C@@H](CCC(N)=O)C(=O)N[C@@H](CCCNC(=N)N)C(=O)N[C@H](C(=O)N[C@@H](CCCCN)C(=O)NCc1ccc(C(=N)N)cc1)C(C)C (Ac-LLLQRVK-{NH(4-amidinobenzyl)}),0.8
31000,40000,2,2.5,CC[C@H](C)[C@H](NC(=O)[C@H](CC(C)C)NC(C)=O)C(=O)N[C@@H](CC(C)C)C(=O)N[C@@H](CC(C)C)C(=O)N[C@@H](CCCNC(=N)N)C(=O)N[C@H](C(=O)N[C@@H](CCCCN)C(=O)NCc1ccc(C(=N)N)cc1)C(C)C (Ac-LILLRVK-{NH(4-amidinobenzyl)}),0.8
45000,60000,4,2.1,CC(=O)N[C@@H](CC(C)C)C(=O)N[C@@H](CC(C)C)C(=O)N[C@@H](CC(C)C)C(=O)N[C@H](C(=O)N[C@@H](CCCNC(=N)N)C(=O)N[C@H](C(=O)N[C@@H](CCCCN)C(=O)NCc1ccc(C(=N)N)cc1)C(C)C)C(C)C (Ac-LLLVRVK-{NH(4-amidinobenzyl)}),1.9
37000,60000,11.7,14,CC[C@H](C)[C@H](NC(=O)[C@H](CC(C)C)NC(=O)[C@@H](CC(C)C)NC(C)=O)C(=O)N[C@H](C(=O)N[C@@H](CCCNC(=N)N)C(=O)N[C@H](C(=O)N[C@@H](CCCCN)C(=O)NCc1ccc(C(=N)N)cc1)C(C)C)[C@@H](C)CC,0.8
